How the values were obtained:
Format in all cases: functional
[1] = species on record: Oryctolagus cuniculus; test: Concentration which inhibits 50% of contraction induced by caffeine on rabbit renal artery
How it was run: (§1)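 Male New Zealand White rabbit left renal artery rings (2.5–3 mm) in Krebs' solution at 37 °C, gassed 95% O2/5% CO2, 3 g preload, 90 min equilibration, isometric tension. Three matched control contractions to caffeine 10 mM, then caffeine contractions repeated at 20 min with each rising test concentration until maximal inhibition. IC50 by linear regression; five to nine preparations.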

[2] = species on record: Oryctolagus cuniculus; test: Inhibition of contraction induced by caffeine on rabbit renal artery; design: concentration or dose not given beside the values; how it was run: as §1
[3] = species on record: Oryctolagus cuniculus; test: Inhibitory selectivity for Phenylephrine (PE) and Potassium (K+) induced contraction on rabbit renal artery
[4] = species on record: Oryctolagus cuniculus; test: Concentration which inhibits 50% of contraction induced by potassium on rabbit renal artery
How it was run: (§2)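 Endothelium-denuded arterial rings, with denudation confirmed by no acetylcholine (1 μM) relaxation of tissue precontracted with phenylephrine 0.1 μM. After reproducible 40 mM K+ responses, sustained tonic contraction to K+ 40 mM or phenylephrine 5 μM. Test compound added cumulatively until maximal relaxation.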

[5] = species on record: Oryctolagus cuniculus; test: Concentration which inhibits 50% of contraction induced by phenylephrine on rabbit renal artery; how it was run: as §2
[6] = species on record: Oryctolagus cuniculus; test: Inhibition of contraction induced by potassium on rabbit renal artery; how it was run: as §2
[7] = species on record: Oryctolagus cuniculus; test: Inhibition of contraction induced by phenylephrine on rabbit renal artery; how it was run: as §2
[8] = species on record: Oryctolagus cuniculus; test: 50% inhibition of contraction induced by potassium on rabbit renal artery; how it was run: as §2

Compound | IC50 [1] [µM] | Inhibition [2] [%] | IC50 ratio [3] | IC50 [4] [µM] | IC50 [5] [µM] | Inhibition [6] [%] | Inhibition [7] [%] | Inhibition [8] [%]
CN(CCOC(c1ccc(F)cc1)c1ccc(F)cc1)CC1CNc2ccccc2O1 (centres undefined) | > 30 | 23 |  |  |  |  |  | 
Fc1ccc(N2CCN(CCCC3CNc4ccccc4O3)CC2)cc1 (centres undefined) | > 30 | 22 | 0.29 | 11 | 3.2 |  |  | 
COc1ccc(CCNCCC2CN(Cc3ccccc3)c3ccccc3O2)cc1OC (centres undefined) | 12.3 |  | 2.3 | 4.4 | 10.1 |  |  | 
COc1ccc(CCN(CCCC2Oc3cc4c(cc3NC2=O)OCCO4)Cc2ccccc2)cc1OC (centres undefined) | > 30 | 0 | >=1 | ≥ 100 | 100 | 41 | 47 | 
COc1ccc(CCNCC2CN(C)c3ccccc3O2)cc1OC (centres undefined) | > 30 | 46 | 0.36 | 57.4 | 20.9 |  |  | 
COc1ccc(CCN(C)CCC2CN(Cc3ccccc3)c3ccccc3O2)cc1OC (centres undefined) | > 30 | 37 | 4.1 | 7.9 | 32.6 |  |  | 
O=C(c1ccccc1)N1CC(CCCN2CCN(c3ccc(F)cc3)CC2)Oc2ccccc21 (centres undefined) | > 30 | 8 | 0.15 | 19 | 2.8 |  |  | 
O=C1Nc2cc3c(cc2OC1CCCN1CCN(c2ccc(F)cc2)CC1)OCCO3 (centres undefined) | > 30 | 22 | 0.009 | 45.3 | 0.43 |  |  | 
Fc1ccc(N2CCN(CC3CN(Cc4ccccc4)c4ccccc4O3)CC2)cc1 (centres undefined) | > 30 | 2 | 0.21 | 52.4 | 10.9 |  |  | 
COc1ccc(CCNCCCC2Oc3cc4c(cc3NC2=O)OCCO4)cc1OC (centres undefined) | > 30 | 0 |  | > 100 | 14.2 | 38 |  | 
COc1ccc(CCNCC2CN(Cc3ccccc3)c3ccccc3O2)cc1OC (centres undefined) | > 30 | 48 | 1.2 | 9.4 | 11.4 |  |  | 
Fc1ccc(C(OCCNCCCC2CN(Cc3ccccc3)c3ccccc3O2)c2ccc(F)cc2)cc1 (centres undefined) | > 30 | 5 |  | > 100 | > 100 | 26 | 12 | 
COc1ccc(CCNCCC2CNc3ccccc3O2)cc1OC (centres undefined) | > 30 | 26 |  | > 100 | 42 |  |  | 25
CN1CC(CN2CCN(c3ccc(F)cc3)CC2)Oc2ccccc21 (centres undefined) | > 30 | 32 | 0.06 | 23.1 | 1.4 |  |  | 
COc1ccc(CCN(C)CCCC2Oc3cc4c(cc3NC2=O)OCCO4)cc1OC (centres undefined) | > 30 | 0 | 7.3 | 2.2 | 14.6 |  |  | 
COc1ccc(CCNCCCC2CN(Cc3ccccc3)c3ccccc3O2)cc1OC (centres undefined) | 11.8 |  | 2.1 | 10.2 | 21.6 |  |  | 
COc1ccc(CCNCCC2CN(C)c3ccccc3O2)cc1OC (centres undefined) | 21.8 |  | 0.26 | 44.7 | 11.8 |  |  | 
COc1ccc(CCNCCCC2CNc3ccccc3O2)cc1OC (centres undefined) | > 30 | 16 |  | > 100 | 100 | 30 | 49 | 
COc1ccc(CCNCC2CNc3ccccc3O2)cc1OC (centres undefined) | > 30 | 26 |  |  |  |  |  | 
COc1ccc(CCNCCC2CN(S(=O)(=O)c3cccc4ccccc34)c3ccccc3O2)cc1OC (centres undefined) | > 30 | 46 | 10.1 | 8.3 | 83.7 |  |  | 
COc1ccc(CCNCCCC2CN(C(=O)c3ccccc3)c3ccccc3O2)cc1OC (centres undefined) | 30 |  | 1.5 | 8.4 | 12.6 |  |  | 
COc1ccc(CCNCCCCC2CN(Cc3ccccc3)c3ccccc3O2)cc1OC (centres undefined) | 13.9 |  | 5 | 8.6 | 43.1 |  |  | 
Fc1ccc(N2CCN(CC3CNc4ccccc4O3)CC2)cc1 (centres undefined) | > 30 | 9 | 0.07 | 24.7 | 1.6 |  |  | 
Fc1ccc(C(OCCNCC2CNc3ccccc3O2)c2ccc(F)cc2)cc1 (centres undefined) | 26.3 |  |  | 74.8 |  |  |  | 
COc1ccc(CCNCCC2CN(Cc3ccc(OC)c(OC)c3)c3ccccc3O2)cc1OC (centres undefined) | 30 | 57 | 2.2 | 15.1 | 33.7 |  |  | 
Fc1ccc(N2CCN(CCCC3CN(Cc4ccccc4)c4ccccc4O3)CC2)cc1 (centres undefined) | > 30 | 0 | 0.06 | 76.5 |  |  |  | 
COc1ccc(CCNCCC2CN(S(=O)(=O)c3cccc4cnccc34)c3ccccc3O2)cc1OC (centres undefined) | > 30 | 23 | 1.8 | 7.3 | 13.3 |  |  | 
Fc1ccc(C(OCCNCC2CN(Cc3ccccc3)c3ccccc3O2)c2ccc(F)cc2)cc1 (centres undefined) | > 30 | 5 | 5.3 | 17.6 | 93.3 |  |  | 

Reference: ChEMBL document CHEMBL1131582, “New substituted 1,4-benzoxazine derivatives with potential intracellular calcium activity” (J Med Chem, 1998)
